# ChEMBL document CHEMBL4680093 (J Med Chem, 2016)
# How the values were obtained:
# [1] = In-vivo inhibition of 11beta-HSD1 activity in C57BL/6 mouse epididymal fat assessed as reduction in cortisone to-cortisol conversion at 3 mg/kg, po measured after 6 hrs by ELISA; format: functional; details: C57BL/6, Epididymal fat pad
# Procedure, shortened: (§1)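 Male C57BL/6 mice dosed orally once at 3, 10 or 30 mg/kg in sterile water containing 0.5% methylcellulose and 1% Tween80, then sacrificed at 2 or 6 h. Liver and epididymal fat pads incubated ex vivo in culture medium containing cortisone. Cortisol formed was measured by ELISA and reported as % inhibition versus vehicle.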
# [2] = In-vivo inhibition of 11beta-HSD1 activity in C57BL/6 mouse epididymal fat assessed as reduction in cortisone to-cortisol conversion at 10 mg/kg, po measured after 6 hrs by ELISA; format: functional; details: C57BL/6, Epididymal fat pad; procedure, shortened: as §1
# [3] = In-vivo inhibition of 11beta-HSD1 activity in C57BL/6 mouse epididymal fat assessed as reduction in cortisone to-cortisol conversion at 30 mg/kg, po measured after 6 hrs by ELISA; format: functional; details: C57BL/6, Epididymal fat pad; procedure, shortened: as §1
# [4] = In-vivo inhibition of 11beta-HSD1 activity in C57BL/6 mouse epididymal fat assessed as reduction in cortisone to-cortisol conversion at 3 mg/kg, po measured after 2 hrs by ELISA; format: functional; details: C57BL/6, Epididymal fat pad; procedure, shortened: as §1
# [5] = In-vivo inhibition of 11beta-HSD1 activity in C57BL/6 mouse epididymal fat assessed as reduction in cortisone to-cortisol conversion at 30 mg/kg, po measured after 2 hrs by ELISA; format: functional; details: C57BL/6, Epididymal fat pad; procedure, shortened: as §1
# [6] = In-vivo inhibition of 11beta-HSD1 activity in C57BL/6 mouse liver assessed as reduction in cortisone to-cortisol conversion at 3 mg/kg, po measured after 6 hrs by ELISA; format: functional; details: C57BL/6, Liver; procedure, shortened: as §1
# [7] = Unbound drug level in mouse plasma at 10 mg/kg, po measured after 2 hrs post dose; format: ADME, organism-based; details: in vivo
# [8] = In-vivo inhibition of 11beta-HSD1 activity in C57BL/6 mouse liver assessed as reduction in cortisone to-cortisol conversion at 10 mg/kg, po measured after 2 hrs by ELISA; format: functional; details: C57BL/6, Liver
# [9] = In-vivo inhibition of 11beta-HSD1 activity in C57BL/6 mouse epididymal fat assessed as reduction in cortisone to-cortisol conversion at 10 mg/kg, po measured after 2 hrs by ELISA; format: functional; details: C57BL/6, Epididymal fat pad; procedure, shortened: as §1
# Cytochrome P450 2C9 = Cytochrome P450 2C9 (Homo sapiens, UniProt P11712); assay: Inhibition of CYP2C9 in pooled human liver microsomes using diclofenac as substrate in presence of NADPH incubated for 10 mins by LC-MS/MS analysis
# Cytochrome P450 2C9, sequence (P11712 whole entry): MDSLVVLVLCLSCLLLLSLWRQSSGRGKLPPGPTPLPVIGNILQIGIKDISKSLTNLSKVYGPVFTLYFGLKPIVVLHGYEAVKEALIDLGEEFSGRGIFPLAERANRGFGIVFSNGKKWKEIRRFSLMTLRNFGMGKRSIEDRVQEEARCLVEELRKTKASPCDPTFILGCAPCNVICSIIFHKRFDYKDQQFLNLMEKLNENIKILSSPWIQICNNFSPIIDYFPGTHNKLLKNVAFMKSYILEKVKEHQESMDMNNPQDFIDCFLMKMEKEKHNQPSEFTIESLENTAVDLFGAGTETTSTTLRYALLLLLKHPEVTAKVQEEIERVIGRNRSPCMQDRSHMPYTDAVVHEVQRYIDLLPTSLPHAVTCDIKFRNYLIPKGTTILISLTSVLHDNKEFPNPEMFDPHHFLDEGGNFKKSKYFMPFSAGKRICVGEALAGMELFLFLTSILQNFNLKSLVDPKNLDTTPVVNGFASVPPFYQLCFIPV
# Cytochrome P450 2D6 = Cytochrome P450 2D6 (Homo sapiens, UniProt P10635); assay: Inhibition of CYP2D6 in pooled human liver microsomes using dextromethorphan as substrate in presence of NADPH incubated for 10 mins by LC-MS/MS analysis
# Cytochrome P450 2D6, sequence (P10635 whole entry): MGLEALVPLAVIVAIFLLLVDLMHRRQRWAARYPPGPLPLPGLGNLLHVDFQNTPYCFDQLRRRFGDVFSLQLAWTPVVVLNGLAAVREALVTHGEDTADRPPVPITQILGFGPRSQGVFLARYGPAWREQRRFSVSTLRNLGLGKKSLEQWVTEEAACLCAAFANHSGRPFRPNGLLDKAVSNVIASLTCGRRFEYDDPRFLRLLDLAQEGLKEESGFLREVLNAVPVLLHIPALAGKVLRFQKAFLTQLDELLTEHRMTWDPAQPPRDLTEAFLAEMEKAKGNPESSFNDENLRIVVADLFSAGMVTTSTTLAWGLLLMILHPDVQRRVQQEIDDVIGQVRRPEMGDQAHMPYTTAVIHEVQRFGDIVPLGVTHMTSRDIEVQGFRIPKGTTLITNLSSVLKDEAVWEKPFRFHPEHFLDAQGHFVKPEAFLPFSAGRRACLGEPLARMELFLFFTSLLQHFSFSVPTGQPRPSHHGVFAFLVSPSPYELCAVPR
# Homo sapiens = species: Homo sapiens; assay: Selectivity index, ratio of IC50 for human 11beta-HSD2 to IC50 for human 11beta-HSD1
# Phosphodiesterase 4 = Phosphodiesterase 4 (Homo sapiens, UniProt P27815+Q08499+Q07343+Q08493); assay: Inhibition of PDE4 (unknown origin); format: protein assay
# [10] = Clearance in dog at 0.5 mg/kg, iv; format: ADME, organism-based, Canis lupus familiaris; details: in vivo
# [11] = Volume of distribution at steady state in rat at 1 mg/kg, iv; format: ADME, organism-based; details: in vivo, read-out: Vdss
# Procedure, shortened: (§2)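 Single-dose PK study. The iv dose was given in 10% hydroxypropyl-β-cyclodextrin and the oral dose in 0.5% methylcellulose/1% Tween80. Mouse and rat received 1 mg/kg iv and 5 mg/kg po. Dog received 0.5 mg/kg iv and 4 mg/kg po. CL, Vss, t1/2, AUC, Cmax, tmax and F were derived.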
# [12] = Volume of distribution at steady state in dog at 0.5 mg/kg, iv; format: ADME, organism-based, Canis lupus familiaris; details: in vivo, read-out: Vdss; procedure, shortened: as §2
# [13] = AUC in rat at 1 mg/kg, iv; format: ADME, organism-based; parameters: dose 1 mg/kg; details: in vivo
# [14] = Cmax in mouse at 5 mg/kg, po; format: ADME, organism-based; parameters: route oral, dose 5 mg/kg; details: in vivo
# [15] = Cmax in rat at 5 mg/kg, po; format: ADME, organism-based; parameters: route oral, dose 5 mg/kg; details: in vivo
# [16] = Cmax in dog at 4 mg/kg, po; format: ADME, organism-based, Canis lupus familiaris; parameters: route oral, dose 4 mg/kg; details: in vivo
# [17] = Tmax in rat at 5 mg/kg, po; format: ADME, organism-based; details: in vivo; procedure, shortened: as §2
# [18] = Tmax in dog at 4 mg/kg, po; format: ADME, organism-based, Canis lupus familiaris; details: in vivo; procedure, shortened: as §2
# [19] = AUC in mouse at 5 mg/kg, po; format: ADME, organism-based; parameters: dose 5 mg/kg; details: in vivo
# [20] = AUC in rat at 5 mg/kg, po; format: ADME, organism-based; parameters: dose 5 mg/kg; details: in vivo
# [21] = Oral bioavailability in dog at 4 mg/kg; format: ADME, organism-based, Canis lupus familiaris; details: in vivo; procedure, shortened: as §2
# [22] = Drug level in mouse liver at 10 mg/kg, po measured after 2 hrs post dose; format: ADME, organism-based; details: in vivo
# Procedure, shortened: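 C57BL/6 mice given a single oral 10 mg/kg dose in 0.5% methylcellulose plus 1% Tween80. Sacrifice at 2 h post-dose, with collection of brain, liver, adipose and plasma. Compound concentration expressed as nmol/g, along with tissue/plasma ratio.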
# [23] = Ratio of drug level in brain to plasma of mouse at 10 mg/kg, po measured after 2 hrs post dose; format: ADME, organism-based; details: read-out: BPR
# Procedure, shortened: (§3)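 C57BL/6 mice received a single oral dose of 10 mg/kg in 0.5% methylcellulose/1% Tween80. Animals were sacrificed 2 h post-dose. Compound was measured in brain, liver, adipose and plasma (nmol/g), and tissue/plasma ratios were calculated.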
# [24] = Ratio of drug level in adipose tissue to plasma of mouse at 10 mg/kg, po measured after 2 hrs post dose; format: ADME, organism-based; procedure, shortened: as §3
# [25] = Toxicity in dog assessed as induction of abnormal changes in respiratory system up to 400 mg/kg, po; format: organism-based, Canis lupus familiaris; details: in vivo
# Procedure, shortened: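 Dogs fitted with telemetry were given oral doses of up to 400 mg/kg. Cardiovascular and respiratory systems were monitored for abnormal changes.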
# [26] = Genotoxicity in Salmonella typhimurium by reverse mutation assay; format: toxicity; details: salmonella enterica subsp. enterica serovar typhimurium
# Erythrocyte = assay: Genotoxicity in mouse erythrocytes by micronucleus test; format: toxicity, cell-based
# [27] = Toxicity in male mouse during 4-week repeated once daily oral-dose toxicity study; details: in vivo, time 4 weeks
# Procedure, shortened: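 Mice of both sexes were dosed orally once daily for 4 weeks at 40, 100, 250 and 625 mg/kg. Toxicity was assessed and the NOAEL determined.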
# [28] = Toxicity in female dog during 4-week repeated once daily oral-dose toxicity study; parameters: species or system Canis lupus familiaris; details: in vivo, time 4 weeks
# Procedure, shortened: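 Dogs of both sexes were dosed orally once daily for 4 weeks at 25, 100 and 400 mg/kg. Toxicity was assessed and the NOAEL determined.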
# Mus musculus = assay: Improvement in lipid profile in C57BL/6-Lep^ob (ob/ob) mouse assessed as LDL cholesterol level at 20 mg/kg, po dosed once daily for 25 days (reference value: 30.3 +/- 0.8 mg/dl); format: functional; details: time 25 day
# [29] = Reduction in HbA1c level in C57BL/6-Lep^ob (ob/ob) mouse at 20 mg/kg, po dosed once daily for 25 days and co-treated with 300 mg/kg. po QD for 25 days metformin relative to control; parameters: scale not given: the % may be the effect or the level left; details: time 25 day
structure (smiles),measurement,setting,value
C[C@@H]1CN(c2ccc(S(C)(=O)=O)cc2F)CCN1c1nccc(C(=O)NC2C3CC4CC2CC(O)(C4)C3)n1 (stereo not given in full),inhibition in vivo at 3 mg/kg,[1],84%
same,inhibition in vivo at 10 mg/kg,[2],93%
same,inhibition in vivo at 30 mg/kg,[3],93%
same,inhibition in vivo at 3 mg/kg,[4],86%
same,inhibition in vivo at 30 mg/kg,[5],92%
same,inhibition in vivo at 3 mg/kg,[6],71%
same,Cp(f),[7],100 nM
same,inhibition in vivo at 10 mg/kg,[8],86%
same,inhibition in vivo at 10 mg/kg,[9],88%
same,IC50,Cytochrome P450 2C9,> 10 µM
same,IC50,Cytochrome P450 2D6,> 10 µM
same,Ratio IC50,Homo sapiens,> 3000
same,IC50,Phosphodiesterase 4,5.2 µM
same,clearance,[10],6 mL/min/kg
same,Vd,[11],2.1 L/kg
same,Vd,[12],2.4 L/kg
same,AUC,[13],1120 ng·h/mL
same,Cmax,[14],2210 ng/mL
same,Cmax,[15],1020 ng/mL
same,Cmax,[16],1120 ng/mL
same,Tmax,[17],1.3 h
same,Tmax,[18],2.1 h
same,AUC,[19],11300 ng·h/mL
same,AUC,[20],3390 ng·h/mL
same,bioavailability,[21],98%
same,Drug uptake,[22],31 nmol/g
same,Kp at 2 h,[23],0.04
same,Kp at 2 h,[24],0.62
same,Activity,[25],Non-Toxic
same,Activity,[26],Non-Toxic
same,Activity,Erythrocyte,Non-Toxic
same,NOAEL at 672 h,[27],625 mg/kg
same,NOAEL at 672 h,[28],400 mg/kg
same,Activity,Mus musculus,17.1 mg/dL
same,Activity,[29],1.67%
